The source made the active and inactive calls. The calls are words filed in the database; no cut-off is given here.
What was measured:
[1] = Induction of apoptosis in VEGF-stimulated HUVEC assessed as viable cells at 1 uM after 24 hrs by Annexin V-FITC/propidium iodide staining based flow cytometric analysis (reference value: 69.6%); type: cell-based; details: human, read-out: Activity
How it was run: (§1)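 HUVECs plated at 5×10^5 per well and treated 24 h with 1, 5, 10 or 20 μM. Detached and adherent cells were pooled, washed in ice-cold PBS and resuspended in fresh medium. 1×10^5 cells were stained with annexin-V-FITC in annexin-V buffer for 20 min in the dark, then PI (50 μg/mL) was added. Read-out by flow cytometry.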

HT-29 [2] = experiment: Downregulation of VEGF expression in human HT-29 cells after 24 hrs by immunoblot analysis; type: functional, cell-based
HT-29 [3] = experiment: Antiangiogenic activity against human HT-29 cells xenografted in mouse assessed as reduction in formation of new blood vessels in tumour at 20 to 60 mg/kg, po administered every other day for 3 weeks measured at 20 days post-treatment; type: functional, organism-based
[4] = Induction of apoptosis in human HT-29 cells assessed as viable cells at 5 uM after 48 hrs by Annexin V-FITC/propidium iodide staining based flow cytometric analysis (reference value: 81.1%); type: cell-based; details: read-out: Activity
HT-29 [5] = experiment: Induction of apoptosis in human HT-29 cells assessed as early apoptotic cells at 5 uM after 72 hrs by Annexin V-FITC/propidium iodide staining based flow cytometric analysis (reference value: 5.3%); type: cell-based; details: ht-29, 72 h
[6] = target: Mitogen-activated protein kinase 1 (Homo sapiens) (UniProt P28482); experiment: Inhibition of ERK2 (unknown origin) at 10 uM using myelin basic protein as substrate in presence of [gamma-33P]-ATP by scintillation counting analysis relative to control
How it was run: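 Radiometric kinase panel run by a contract lab. Kinase (5–10 mU) in 25 mM Tris pH 7.5, 0.02 mM EGTA, 0.66 mg/mL myelin basic protein, magnesium acetate and [γ-33P]-ATP (about 500 cpm/pmol). Started with Mg-ATP mix, 40 min at room temperature, stopped with 3% phosphoric acid. Spotted on P30 filters, washed in 75 mM phosphoric acid and methanol, scintillation counted. Mean ± SD of three independent experiments.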

HUVEC [7] = experiment: Cytotoxicity against HUVEC at 1 to 5 uM measured after 48 hrs; type: cell-based; details: human
HUVEC [8] = experiment: Inhibition of Akt/mTOR signalling in VEGF-induced HUVEC assessed as reduction in P70S6K phosphorylation at Thr389 residue pre-incubated for 1.5 hrs followed by VEGF stimulation and measured after 30 mins by Western blot analysis; type: cell-based; details: Homo sapiens
How it was run: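 HUVECs were starved overnight, pretreated 1.5 h with 1, 5, 10 or 20 μM, then stimulated with VEGF (50 ng/mL) for 30 min. Lysates were equalized by Bradford assay, about 20 μg protein was resolved on gradient SDS-PAGE and immunoblotted with phospho-specific antibodies. Detection by HRP secondary antibodies and ECL.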

HUVEC [9] = experiment: Effect on total AKT expression in VEGF-induced HUVEC at 1 to 20 uM pre-incubated for 2 hrs followed by VEGF stimulation and measured after 15 mins by Western blot analysis; type: ADME, cell-based; details: human, 0.25 h
How it was run: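 HUVECs serum-starved overnight, pretreated with compound (methods: 1, 2.5, 5, 10 μM for 2 h; legend: 1, 5, 10, 20 μM for 1.5 h), then VEGF 50 ng/mL (methods: VEGF165, 15 min; legend: 30 min); lysates equalized by Bradford, ~20 μg protein resolved on gradient SDS-PAGE, immunoblotted, ECL detection.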

HT-29 [10] = experiment: Induction of apoptosis in human HT-29 cells assessed as early apoptotic cells at 10 uM after 24 hrs by Annexin V-FITC/propidium iodide staining based flow cytometric analysis (reference value: 1.9%); type: cell-based; details: ht-29, 24 h
HT-29 [11] = experiment: Antiangiogenic activity against human HT-29 cells xenografted in mouse assessed as mean vessel density in tumour at 20 to 60 mg/kg, po administered every other day for 3 weeks measured at 20 days post-treatment; type: functional
HUVEC [12] = experiment: Induction of apoptosis in VEGF-stimulated HUVEC assessed as early apoptotic cells at 10 uM after 24 hrs by Annexin V-FITC/propidium iodide staining based flow cytometric analysis (reference value: 7%); type: cell-based; details: human; how it was run: as §1
HT-29 [13] = experiment: Induction of apoptosis in human HT-29 cells assessed as early apoptotic cells at 5 uM after 24 hrs by Annexin V-FITC/propidium iodide staining based flow cytometric analysis (reference value: 1.9 to 5.3%); type: cell-based; details: ht-29, 24 h
[14] = Induction of apoptosis in human HT-29 cells assessed as viable cells at 10 uM after 24 hrs by Annexin V-FITC/propidium iodide staining based flow cytometric analysis (reference value: 80.8%); type: cell-based; details: read-out: Activity
[15] = target: Vascular endothelial growth factor receptor 2 (Homo sapiens) (UniProt P35968); experiment: Inhibition of VEGFR2 in VEGF-stimulated HUVEC assessed as suppression of VEGFR2 phosphorylation at Tyr1175 residue pre-incubated for 2 hrs followed by VEGF stimulation for 15 mins by Western blot analysis; type: cell-based
How it was run: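 HUVECs serum-starved overnight, pretreated 2 h with 1, 2.5, 5 or 10 μM compound, then stimulated 15 min with 50 ng/mL VEGF165. Lysed in Tris/EDTA/Triton/deoxycholate/SDS buffer with phosphatase and protease inhibitors. Protein equalized by Bradford, about 20 μg resolved on gradient SDS-PAGE. Blots probed for phospho and total VEGFR2 (Tyr1175), ERK1/2 (Thr202/Tyr204) and AKT (Ser473) against actin, with HRP/ECL detection.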

HUVEC [16] = experiment: Induction of apoptosis in VEGF-stimulated HUVEC assessed as PARP cleavage at 1 to 20 uM by Western blot analysis; type: cell-based; details: human
HT-29 [17] = experiment: Induction of apoptosis in human HT-29 cells assessed as late apoptotic cells at 5 uM after 48 hrs by Annexin V-FITC/propidium iodide staining based flow cytometric analysis (reference value: 12.3%); type: cell-based; details: ht-29, 48 h
HUVEC [18] = experiment: Antiangiogenic activity in HUVEC assessed as inhibition of VEGF-induced capillary like tube formation preincubated with VEGF for 20 mins followed by compound addition measured after 6 hrs by matrigel based tube formation assay; type: functional, cell-based; details: Homo sapiens
How it was run: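 Matrigel (100 μL) set 1 h at 37°C; 2×10⁴ HUVECs in M200 with 10% FBS added per well plus 10 ng/mL VEGF; compound added after 20 min; incubated 6 h at 37°C, then capillary-like structures photographed.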

[19] = target: RAC-alpha serine/threonine-protein kinase (Homo sapiens) (UniProt P31749); experiment: Inhibition of AKT1 (unknown origin) at 10 uM using myelin basic protein as substrate in presence of [gamma-33P]-ATP by scintillation counting analysis relative to control
How it was run: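 Radiometric kinase assay: kinase (5–10 mU) in 25 mM Tris pH 7.5, 0.02 mM EGTA, 0.66 mg/mL myelin basic protein, magnesium acetate and [γ-33P]ATP. The reaction was started with Mg-ATP, run 40 min at room temperature and stopped with 3% phosphoric acid. Samples were spotted on P30 filters, washed with 75 mM phosphoric acid and methanol, then scintillation counted. Tested at 10 μM; mean of three independent experiments.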

HUVEC [20] = experiment: Induction of apoptosis in VEGF-stimulated HUVEC assessed as early apoptotic cells at 5 uM after 24 hrs by Annexin V-FITC/propidium iodide staining based flow cytometric analysis (reference value: 7%); type: cell-based; details: human; how it was run: as §1

Sequence of RAC-alpha serine/threonine-protein kinase (Homo sapiens) (P31749 whole entry): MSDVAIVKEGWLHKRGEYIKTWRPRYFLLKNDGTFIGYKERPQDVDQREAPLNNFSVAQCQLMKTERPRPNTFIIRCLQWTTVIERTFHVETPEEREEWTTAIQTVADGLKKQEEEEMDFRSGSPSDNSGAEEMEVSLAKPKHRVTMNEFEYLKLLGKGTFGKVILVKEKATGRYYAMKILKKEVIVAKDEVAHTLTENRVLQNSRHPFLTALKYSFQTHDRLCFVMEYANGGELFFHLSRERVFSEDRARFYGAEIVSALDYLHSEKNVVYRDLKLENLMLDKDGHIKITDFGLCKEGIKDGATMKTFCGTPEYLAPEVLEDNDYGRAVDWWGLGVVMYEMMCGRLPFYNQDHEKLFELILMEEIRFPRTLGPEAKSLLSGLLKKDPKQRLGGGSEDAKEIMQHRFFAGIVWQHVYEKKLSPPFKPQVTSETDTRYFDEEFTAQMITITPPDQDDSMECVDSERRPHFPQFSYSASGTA
Sequence of Mitogen-activated protein kinase 1 (Homo sapiens) (P28482 whole entry): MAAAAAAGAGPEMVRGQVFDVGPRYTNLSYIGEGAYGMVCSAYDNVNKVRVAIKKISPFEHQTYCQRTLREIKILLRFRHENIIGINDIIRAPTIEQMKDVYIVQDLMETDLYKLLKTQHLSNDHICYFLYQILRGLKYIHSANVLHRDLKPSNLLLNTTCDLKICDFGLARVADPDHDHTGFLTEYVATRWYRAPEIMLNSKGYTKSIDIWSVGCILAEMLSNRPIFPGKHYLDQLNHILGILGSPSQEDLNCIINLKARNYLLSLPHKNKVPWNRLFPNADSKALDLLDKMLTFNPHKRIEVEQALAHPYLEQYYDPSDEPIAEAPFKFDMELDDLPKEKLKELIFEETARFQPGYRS
Sequence of Vascular endothelial growth factor receptor 2 (Homo sapiens) (P35968 whole entry): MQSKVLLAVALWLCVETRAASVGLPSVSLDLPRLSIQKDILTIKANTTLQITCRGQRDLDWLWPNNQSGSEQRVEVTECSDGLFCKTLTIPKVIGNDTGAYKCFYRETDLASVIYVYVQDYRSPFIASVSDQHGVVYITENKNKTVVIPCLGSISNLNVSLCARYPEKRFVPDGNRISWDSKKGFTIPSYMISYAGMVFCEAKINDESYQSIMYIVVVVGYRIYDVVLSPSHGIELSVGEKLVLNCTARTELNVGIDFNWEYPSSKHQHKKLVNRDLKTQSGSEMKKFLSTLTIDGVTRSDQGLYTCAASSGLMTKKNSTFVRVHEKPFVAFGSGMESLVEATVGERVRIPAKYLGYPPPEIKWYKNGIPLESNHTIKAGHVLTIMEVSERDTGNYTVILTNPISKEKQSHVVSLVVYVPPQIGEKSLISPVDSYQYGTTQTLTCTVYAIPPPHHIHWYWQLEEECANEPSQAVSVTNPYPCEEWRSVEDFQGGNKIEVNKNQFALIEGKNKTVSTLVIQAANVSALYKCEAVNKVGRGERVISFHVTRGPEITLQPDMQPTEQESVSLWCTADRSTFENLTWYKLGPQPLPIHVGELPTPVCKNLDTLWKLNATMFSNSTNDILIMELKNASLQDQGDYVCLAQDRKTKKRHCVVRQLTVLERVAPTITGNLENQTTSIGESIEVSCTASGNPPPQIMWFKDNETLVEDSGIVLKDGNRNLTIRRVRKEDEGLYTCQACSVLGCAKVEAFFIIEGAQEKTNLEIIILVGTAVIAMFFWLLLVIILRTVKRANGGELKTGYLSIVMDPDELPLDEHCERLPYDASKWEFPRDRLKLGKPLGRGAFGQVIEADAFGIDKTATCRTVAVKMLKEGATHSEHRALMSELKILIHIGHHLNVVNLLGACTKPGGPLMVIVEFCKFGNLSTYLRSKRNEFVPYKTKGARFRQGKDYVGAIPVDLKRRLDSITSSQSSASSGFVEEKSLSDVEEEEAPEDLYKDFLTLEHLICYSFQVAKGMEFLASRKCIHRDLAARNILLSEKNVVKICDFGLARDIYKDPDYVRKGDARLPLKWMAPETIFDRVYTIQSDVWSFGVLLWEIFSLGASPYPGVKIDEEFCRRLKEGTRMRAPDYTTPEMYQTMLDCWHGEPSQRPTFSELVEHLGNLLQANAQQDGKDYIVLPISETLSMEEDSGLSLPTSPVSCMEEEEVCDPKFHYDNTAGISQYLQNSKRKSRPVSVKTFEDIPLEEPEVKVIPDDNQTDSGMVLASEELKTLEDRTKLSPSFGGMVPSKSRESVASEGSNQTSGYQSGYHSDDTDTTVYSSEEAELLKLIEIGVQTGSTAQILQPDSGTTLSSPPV

## COc1ccc(NC(=O)c2cccc(/C=C3\CC(=O)N(c4ccc(C)cc4)C3=O)c2)cc1
[1]
  viability at 24 h, 1 µM: 72.6%
HT-29 [2]
  inhibition: Dose-dependent effect
HT-29 [3]
  inhibition: Active
[4]
  viability at 48 h, 5 µM: 76.1%
HT-29 [5]
  Activity: 9.8%
[6]
  inhibition: 50 to 70%
HUVEC [7]
  Activity: Non-Toxic
HUVEC [8]
  inhibition: Dose-dependent effect
HUVEC [9]
  Activity: Not Active
HT-29 [10]
  Activity: 1.5%
HT-29 [11]
  Activity: 5%
HUVEC [12]
  Activity: 10.8%
HT-29 [13]
  Activity: 1.2 to 5.4%
[14]
  viability at 24 h, 10 µM: 77.2%
[15]
  inhibition: Dose-dependent effect
HUVEC [16]
  Activity: Non-Toxic
HT-29 [17]
  Activity: 13.1%
HUVEC [18]
  inhibition: Dose-dependent effect
[19]
  inhibition: 50 to 70%
HUVEC [20]
  Activity: 10.1%

Source: ChEMBL document CHEMBL4396917, “Synthesis and biological evaluation of novel benzylidene-succinimide derivatives as noncytotoxic antiangiogenic inhibitors with anticolorectal cancer activity in vivo” (Eur J Med Chem, 2019)
